Source: the EternaBench riboswitch data

Test system: MS2 coat protein
Experiment: apparent Kd, MS2 coat protein; higher = weaker binding; RNA-MaP array; FMN 200 µM where present
How it was run: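 Stalled E. coli RNA polymerase transcribed the designs on Illumina sequencing-chip clusters. SNAP-549-labelled MS2 coat protein was titrated from 0.7 or 1.5 nM, doubling to 3 µM, without and then with constant ligand, in 100 mM Tris-HCl pH 7.5, 80 mM KCl, 4 mM MgCl2, BSA, DTT, yeast tRNA and Tween-20. Per-cluster binding curves were fitted to green signal normalised to red-channel RNA signal and control-cluster median Fmax. The apparent Kd is the median of the filtered fits.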

[1] = designed as: OFF switch for flavin mononucleotide, no ligand
[2] = ligand present: flavin mononucleotide, designed as: OFF switch for flavin mononucleotide
[3] = designed as: ON switch for flavin mononucleotide, no ligand
[4] = ligand present: flavin mononucleotide, designed as: ON switch for flavin mononucleotide

Sequence	apparent Kd [1]	apparent Kd [2]	apparent Kd [3]	apparent Kd [4]
GCCUCACAUGAGGAUCACCCAUGUCAGGAUAUAGGAGGCAGUAGAUAUCCUACCGCCGCUAGAAGGGACUGGCA	49.1 nM	131 nM	–	–
GCUGCCGAUGCAGGAUAUCAGCACGUGUAGUGCUGAGAAGGGCACAUGAGGAUCACCCAUGUGAUCAAUUAAUAUCCGUGCAGC	5.89 nM	7.78 nM	–	–
ACGGAACAUGAGGAUCACCCAUGUAUCUGAGAUAAGCUCUCGCAGGAUAUUCAGAGAAGCCUAUCGGAGAAGGGUGACAGCAAA	–	–	25.3 nM	15.5 nM
ACCAUUUACUAAUCGUCUAUACAUGAGGAUCACCCAUGUUAUGAGGAUAUCGUCGUGAAACACGACGAGAAGGCAUAGCAUUCG	32.2 nM	132 nM	–	–
UGCUACGUUUCGUAGCAGUGUCAUCGAGAAGGCCCUGACAUGAGGAUCACCCAUGUUGUUACAUGGGAGGAUAUCGAUGAUACG	–	–	12 nM	4.9 nM
ACUUUAGUAUCACAUGUAUUACAUGAGGAUCACCCAUGUUACUAGGAUAUGUAUUAGAAUUUACAACAGAAGGAGUUAAUUUGU	7.92 nM	7.59 nM	–	–
GGCCGAAUGGUCUAGGUGCACUUACAUGAGGAUCACCCAUGUCAGGAUAUCUUACGGGUCUCGUAAGAGAAGGGACAUCGCUAU	52.2 nM	215 nM	–	–
GCUGUCGCAUGAGGAUAUGGUCAGCUUUGCUGACCAGAAGGCAUGUCAAUAGACAUGAGGAUCACCCAUGUAGUUAAGACAGCA	–	–	717 nM	49.2 nM
UUAUAUAGGUAGGAUAUCGAUAUUAAUUAUUAUCGAGAAGGGUCUACAUGAGGAUCACCCAUGUUAGCAUGUAU	28.9 nM	32.9 nM	–	–
UUAACUCAUGUAGGAUAUGCAUGGCGAAGCUACGCAGAAGGACAUGAGGAUCACCCAUGUUCUAGCGUCUGAAUACAGAUGCAA	53.7 nM	303 nM	–	–
UCCUCGUCAGGAUAUCCACGGAAUAGCGGGAUACCGAGCGUGGAGAAGGGACAUGAGGAUCACCCAUGUAAAAU	29.4 nM	61.2 nM	–	–
UUACUAUUGGAGAAGGCUCGAUAAUAUAUAAAGGGAGGAUAUCCAACAUGAGGAUCACCCAUGUUUCACCCAUAUGAGGAUCAC	14.8 nM	15.7 nM	–	–
GCUGCGCGAGGAUAUGCGGUUUGUGCUUUGGCCCGUGGCGUACAUGAGGAUCACCCAUGUAGAAGGCGUGUGGG	21.4 nM	21.7 nM	–	–
GUGAAGAUAUCAGGAUAUCUAUUUCCUACAUGAGGAUCACCCAUGUAGGUGAUCAGCCGAGUAAAGGAGAAGGGAUAUCUUUAC	–	–	23.6 nM	10.1 nM
AUCGGAAUGUAGAAGGGUGACAUGAGGAUCACCCAUGUACAAAUGCGUUUUUCGGUAAUUGAUCCACAGGAUAUACUGUCCGAG	–	–	1080 nM	794 nM
GCCCUAAAGCGGGCCGACCAUACAUGAGGAUCACCCAUGUCGAGAAGGUGCUCACGGGUGGGUGGCAAGGAUAUCGGGUCGGAA	–	–	65.6 nM	32.6 nM
GCUGUCGCGUGAGGAUAUGGUCGGCUGUGCUGACCAGAAGGCAUGUCAAUAGACAUGAGGAUCACCCAUGUGGUUAGGGCGGCU	–	–	865 nM	127 nM
GUGUACAGAGGAUAUACUGGAGCAUGGAAACAUGCAACCUCACAUGAGGAUCACCCAUGUAGAAGGCUGUACAC	334 nM	28.2 nM	–	–
AAAGACAGAGGAUAUGCACGCCGACCCGGGCGGGAAGUCGGACAUGAGGAUCACCCAUGUAGAAGGCUGAGAAA	11.3 nM	14.8 nM	–	–
GGUACUAUCACAGGAUAUGCUUUCCUUUGGGAAGCAGAAGGGUGUAACAUGAGGAUCACCCAUGUGGUGCCAGGGCGCGAGCCC	–	–	137 nM	16.7 nM
GUGUACGGAGGAUAUAUGUGGUGAGCAUACGCUCAAGCUUCACAUGAGGAUCACCCAUGUAGAAGGCUGUGCAC	210 nM	150 nM	–	–
UGCGUACAAGCGGACAUGAGGAUCACCCAUGUAUUGUUAUGCGAGGAUAUCGGGAAGCAGGAUUCCGAGAAGGUGCGGUGAGCC	–	–	19.2 nM	17.7 nM
UGAACUUCAGAGAAGGUCGAACGGCAACGGUUCGAAGGAUAUCUGGAAACAUGAGGAUCACCCAUGUAACCGGGUGGAUGUCCU	58.9 nM	291 nM	–	–
CUCAUGUGAGGAUAUGUGAUCAACCUUCUGUAUAGAUGAUUACAGAAGGCACAUGAGGAUCACCCAUGUAGAUC	106 nM	125 nM	–	–
GGUCUGACAUAAGGAUAUGCUCAGGAAUACUGAGCAGAAGGUAUGUGAAAACAUGAGGAUCACCCAUGUGAUCAAUACAGACCA	–	–	18 nM	20.9 nM
GGUGCGUAUGUGAGGAUAUGCUGGUCCUUGGAUCAGCAGAAGGCACAUGAGGAUCACCCAUGUGGUGUCGUGCC	114 nM	20.8 nM	–	–
GCCUAAAGUGAGGAUAUCUAGCGCGUAAAGGCAGGAGAAGGUGCAACAUGAGGAUCACCCAUGUAGGCUGUCUA	19.5 nM	20 nM	–	–
AAAAAAUGAGGAUAUACAUGAAAAAAAAAAAAAAAAAAAAAACAUGAGGAUCACCCAUGUAGAAGGCGUAAAAA	51.2 nM	41.4 nM	–	–

Sequence	apparent Kd [1]	apparent Kd [2]	apparent Kd [3]	apparent Kd [4]
AGCAAGCGAGGAUAUGCUCGGGUUGCUUGUCGAGAGGAUACACAUGAGGAUCACCCAUGUAGAAGGUGUAUAAA	37.7 nM	28.4 nM	–	–
AACAAGAGGAUCACCCAUGUAACAUGAGGAUCACCCAUGUUCAAGGAUAUGUACAUGAUACAUGUACAGAAGGUGAAUUGGACU	21 nM	36.2 nM	–	–
CUUUUGUGAGGAUAUUAGUAGUAAAUAAAUAAAAUUACUACUGAGAAGGCACAUGAGGAUCACCCAUGUUUCUC	32.4 nM	284 nM	–	–
AUCAGCUCGUCAGGAUAUACGUCACUGCUUCGGCAGUGUGGUAAGAUCACAUGAGGAUCACCCAUGUAGAAGGGACGAGCUGAA	13.3 nM	259 nM	–	–
UGAUAACAUGUAGGAUAUGCAGCAUUGACCACUGCAGAAGGACAUGAGGAUCACCCAUGUAUCCAUACUAUGGGAUCACGCAAU	24 nM	85.5 nM	–	–
CGUCGGAGCAGAGGAUAUUACAUGAGGAUCACCCAUGUAUGAACCAAUAGCUGGAAACAGCAAUGUAAGAAGGCUGCUCCGACA	12.8 nM	198 nM	–	–
GUUACACAUGAGGAUCACCCAUGUAAGGAUAUGCUGCGGUCGCGCUGACGUGACUGCAGCAGAAGGUACACAUG	105 nM	133 nM	–	–
AGGCUAUUAGGAUAUACAUGAGGAUCACCCAUGUCGAUCUACAGGCUACGGCACGGCAGUAGAAGGAAUGGCCG	15.7 nM	16.7 nM	–	–
UUUUAACAUGAGGAUCACCCAUGUGAGGAUAUCGAAAUUUAUAUUAAUAUUUUUAAAUCGAGAAGGCACAUUUU	121 nM	109 nM	–	–
GGUCUUCAAGUCAGGAUAUCGUCUAAUCGAUCUAACGAGAAGGGACAUGAGGAUCACCCAUGUCGUCUCAUCAG	19.1 nM	28.5 nM	–	–
AUCAGCUCGUCAGGAUAUACGUCACUGCGUCAGCAGAGUGGUAAGAUCACAUGAGGAUCACCCAUGUAGAAGGGACGAGCUGAU	39.5 nM	421 nM	–	–
UUGCAGUGCGGGUAGGAUAUGUAGGGUGGUACAUGAGGAUCACCCAUGUAUCCACCCUUCGACCGGCAGAAGGGCCUGUCACCGC	–	–	15.2 nM	14.8 nM
GGUCCAUCAUGAGGAUAUGGCACCUUAUUGGUGCCAGAAGGCAUGUCUUUAGACAUGAGGAUCACCCAUGUAAUAAAUUGGACC	–	–	1150 nM	76.5 nM
UCUUACGGAGGAUAUACAUGAGGAUCACCCAUGUAUGGUACGUUGGCUCUACCUUAUAGUAGAAGGCCGGAAGG	37 nM	233 nM	–	–
CCACGUCACAUUAACAUGAGGAUCACCCAUGUCUCUAGACAUGAGGAUAUGGAUCCUAAUUGGAUCCAGAAGGCAUGGACGUGG	–	–	1420 nM	138 nM
ACGCCCUGAGGAUAUCUUAUCCCGCACAUGAGGAUCACCCAUGUUCUCCUCCGGGCUCCGAGAGAAGGCAGGCCCA	30.7 nM	41.2 nM	–	–
AUAAUACAUGAGGAUCACCCAUGUAAUUUAACUUGUAAGAUCAAGGAUAUCAGCUCGUUUAGAGCUGAGAAGGUGAUCACAUGU	–	–	187 nM	292 nM
AUAAAACAUGAGGAUCACCCAUGUCAACAAAGUCGAGGAUAUGGGUAAAUAAAAUAAGAACCAGAAGGCGAAUAAU	–	–	597 nM	132 nM
GGAUGACAAAGUCAUCCUAUUCGAACAUGAGGAUCACCCAUGUAGGAUAUGCUACACAAAGUGUAGCAGAAGGACAUGUGCUUU	33.8 nM	171 nM	–	–
GAGUAGUUAAAAGGAUAUUGAUUAUUGUAGGAUCAAGAAGGUUUUAACAUGAGGAUCACCCAUGUAGGACUAUAAAUGUGAAAA	–	–	17.5 nM	15 nM
CACUGCAAUGUAGGAUAUCGACUGGAUAACAGUCGAGAAGGACAUGAGGAUCACCCAUGUACUAUGAGUGAAUAAUAAGCAGUG	89 nM	950 nM	–	–
AUCAGCUCGUGAGGAUAUACGUCACUGCGUCAGCAGUGUGGUAAGAUCACAUGAGGAUCACCCAUGUAGAAGGGACGAGCUGAU	15.6 nM	45.9 nM	–	–
CAGCGGUGAGGAUAUACGUAGGUACAGAUCUGUGUGUUCCUACAUGAGGAUCACCCAUGUAGAAGGCAUGGCUG	43 nM	140 nM	–	–
GGGUACGUUUCGUAGCAGUGUCAUCGAGAAGGCCCUGACAUGAGGAUCACCCAUGUUGUUACAUGGGAGGAUAUCGAUGAUCCC	–	–	53.6 nM	8.36 nM
UGUUGUAUUACAGGAUAUCUAUUAUUUUUAUAUAGAGAAGGGUAUUCACAUGAGGAUCACCCAUGUAUAUACGAGGAAGUUGUG	–	–	37.2 nM	40.8 nM
GGUACUCAAAGAGUACCAAUACGAACAUGAGGAUCACCCAUGUAGGAUAUGCUACUCAAAGAGUAGCAGAAGGACAUGUGUCUA	29.6 nM	160 nM	–	–
CGGUGACGUGUAGGAUAUGGAGAUGGGUUUUGGCCAGAAGGACAUGAGGAUCACCCAUGUGGUAGAGGGUUGGCGGCUGCCCGU	16.7 nM	18.7 nM	–	–
